Test results reported in ChEMBL document CHEMBL2040797, “Synthesis of benzimidazoles bearing oxadiazole nucleus as anticancer agents” (2012).

Legend:
Type in all cases: functional
[1] = system: 786-0; test: Cytotoxicity against human 786-0 cells after 48 hrs by sulforhodamine B assay; conditions: 786-0, 48 h
Method in brief: (§1)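 NCI 60-panel screen. Cells were grown in RPMI 1640 with 5% FBS and L-glutamine and plated at 5000–40,000 cells/well according to doubling time. They were preincubated 24 h at 37 °C, 5% CO2, then exposed 48 h to five 10-fold dilutions. Adherent cells were fixed with cold TCA, final 10%; suspension cells were fixed after settling. Cells were stained with 0.4% SRB and read at 515 nm. Tz/C/Ti growth curves gave GI50, TGI and LC50.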

[2] = system: CCRF-CEM; test: Cytotoxicity against human CCRF-CEM cells after 48 hrs by sulforhodamine B assay; method in brief: as §1
[3] = system: SNB-75; test: Growth inhibition of human SNB75 cells at 10 uM after 48 hrs by sulforhodamine B assay; conditions: SNB-75, 48 h, read-out: GI
Method in brief: (§2)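 NCI-60 single-dose screen. Cells grown in RPMI 1640 with 5% FBS and L-glutamine, plated at 5000–40,000 cells/well by doubling time, and preincubated 24 h at 37 °C, 5% CO2. Compound stocks in DMSO, added at one concentration, then incubated 48 h. Adherent cells fixed with cold TCA (10% final), stained with 0.4% SRB, dye solubilized in 10 mM Tris base, A515 read. Reported as percent growth relative to untreated control.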

[4] = system: DU-145; test: Cytotoxicity against human DU145 cells after 48 hrs by sulforhodamine B assay; conditions: DU-145, 48 h; method in brief: as §1
[5] = system: MDA-MB-468; test: Growth inhibition of human MDA-MB-468 cells at 10 uM after 48 hrs by sulforhodamine B assay; conditions: MDA-MB-468, 48 h, read-out: GI
Method in brief: (§3)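 NCI one-dose primary screen at 10 (printed mM) across the 60-line panel. Cells in RPMI 1640 with 5% FBS and 2 mM L-glutamine, plated at 5000–40,000 cells/well and incubated 24 h before dosing. Exposure 48 h at 37 °C, 5% CO2. Adherent cells were fixed with cold TCA, suspension cells fixed after settling. SRB stain, absorbance 515 nm. Reported as percent growth of treated cells relative to control.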

[6] = system: LOX IMVI; test: Cytotoxicity against human LOXIMVI cells after 48 hrs by sulforhodamine B assay; method in brief: as §1
[7] = system: CAKI-1; test: Cytotoxicity against human Caki1 cells after 48 hrs by sulforhodamine B assay; conditions: CAKI-1, 48 h; method in brief: as §1
[8] = system: HCT-15; test: Cytotoxicity against human HCT15 cells after 48 hrs by sulforhodamine B assay; conditions: HCT-15, 48 h; method in brief: as §1
[9] = system: UACC-257; test: Cytotoxicity against human UACC257 cells after 48 hrs by sulforhodamine B assay; conditions: UACC-257, 48 h
Method in brief: (§4)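 NCI 60 panel five-dose screen. Cells in RPMI 1640 with 5% FBS and 2 mM L-glutamine, plated at 5000–40,000 cells/well and preincubated 24 h. Compounds were tested at five 10-fold concentrations (0.01–100) for 48 h at 37 °C, 5% CO2. Cells were fixed with TCA and stained with SRB, absorbance 515 nm. GI50, TGI and LC50 were taken from % growth curves against time-zero and control.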

[10] = system: SF-295; test: Cytotoxicity against human SF295 cells after 48 hrs by sulforhodamine B assay; conditions: SF-295, 48 h; method in brief: as §1
[11] = system: A498; test: Cytotoxicity against human A498 cells after 48 hrs by sulforhodamine B assay; conditions: A498, 48 h; method in brief: as §1
[12] = system: MDA-MB-231; test: Growth inhibition of human MDA-MB-231 cells at 10 uM after 48 hrs by sulforhodamine B assay; conditions: MDA-MB-231, 48 h, read-out: GI; method in brief: as §3
[13] = system: SW-620; test: Cytotoxicity against human SW620 cells after 48 hrs by sulforhodamine B assay; conditions: SW-620, 48 h; method in brief: as §1
[14] = system: SK-MEL-5; test: Growth inhibition of human SK-MEL-5 cells at 10 uM after 48 hrs by sulforhodamine B assay; conditions: SK-MEL-5, 48 h, read-out: GI; method in brief: as §2
[15] = system: HCC 2998; test: Cytotoxicity against human HCC2998 cells after 48 hrs by sulforhodamine B assay; conditions: HCC 2998, 48 h; method in brief: as §1
[16] = system: RPMI-8226; test: Cytotoxicity against human RPMI8226 cells after 48 hrs by sulforhodamine B assay; conditions: RPMI-8226, 48 h; method in brief: as §1
[17] = system: UO-31; test: Growth inhibition of human UO31 cells at 10 uM after 48 hrs by sulforhodamine B assay; conditions: UO-31, 48 h, read-out: GI; method in brief: as §2
[18] = system: T47D; test: Cytotoxicity against human T47D cells after 48 hrs by sulforhodamine B assay; method in brief: as §1
[19] = system: HCT-116; test: Cytotoxicity against human HCT116 cells after 48 hrs by sulforhodamine B assay; conditions: HCT-116, 48 h; method in brief: as §1
[20] = system: CCRF-CEM; test: Growth inhibition of human CCRF-CEM cells at 10 uM after 48 hrs by sulforhodamine B assay; conditions: read-out: GI; method in brief: as §3
[21] = system: OVCAR-5; test: Growth inhibition of human OVCAR5 cells at 10 uM after 48 hrs by sulforhodamine B assay; conditions: OVCAR-5, 48 h, read-out: GI; method in brief: as §3
[22] = system: UO-31; test: Cytotoxicity against human UO31 cells after 48 hrs by sulforhodamine B assay; conditions: UO-31, 48 h; method in brief: as §4
[23] = system: SN12C; test: Cytotoxicity against human SN12C cells after 48 hrs by sulforhodamine B assay; method in brief: as §1
[24] = system: SF-295; test: Growth inhibition of human SF295 cells at 10 uM after 48 hrs by sulforhodamine B assay; conditions: SF-295, 48 h, read-out: GI; method in brief: as §3
[25] = system: A498; test: Growth inhibition of human A498 cells at 10 uM after 48 hrs by sulforhodamine B assay; conditions: A498, 48 h, read-out: GI; method in brief: as §3
[26] = system: NCI-H23; test: Growth inhibition of human NCI-H23 cells at 10 uM after 48 hrs by sulforhodamine B assay; conditions: NCI-H23, 48 h, read-out: GI; method in brief: as §3
[27] = system: OVCAR-8; test: Cytotoxicity against human OVCAR8 cells after 48 hrs by sulforhodamine B assay; conditions: OVCAR-8, 48 h; method in brief: as §1
[28] = read-out: LC50 (the source's name)

## O=C(CCc1nnc(-c2ccc(Cl)cc2Cl)o1)c1nc2ccccc2[nH]1
[1]
  GI50: 10.7 µM
  TGI: 45.5 µM
[1]; [28]
  CC50: 100 µM
[2]
  GI50: 4.86 µM
  TGI: 66 µM
[2]; [28]
  CC50: 100 µM
[3]
  inhibition of growth at 10 µM: 36.6%
[4]
  GI50: 17.8 µM
  TGI: 100 µM
[4]; [28]
  CC50: 100 µM
[5]
  inhibition of growth at 10 µM: 102%
[6]
  GI50: 4.03 µM
  TGI: 39.8 µM
[6]; [28]
  CC50: 100 µM
[7]
  GI50: 3.49 µM
  TGI: 41.1 µM
[7]; [28]
  CC50: 100 µM
[8]
  GI50: 5.13 µM
  TGI: 48.6 µM
[8]; [28]
  CC50: 100 µM
[9]
  GI50: 13.7 µM
  TGI: 44.4 µM
[9]; [28]
  CC50: 100 µM
[10]
  GI50: 5.98 µM
  TGI: 42.9 µM
[10]; [28]
  CC50: 100 µM
[11]
  GI50: 1.53 µM
  TGI: 10.1 µM
[11]; [28]
  CC50: 100 µM
[12]
  inhibition of growth at 10 µM: 61.7%
[13]
  GI50: 3.46 µM
  TGI: 16.3 µM
[13]; [28]
  CC50: 74.3 µM
[14]
  inhibition of growth at 10 µM: 33%
[15]
  GI50: 6.52 µM
  TGI: 32.3 µM
[15]; [28]
  CC50: 100 µM
[16]
  GI50: 3.61 µM
  TGI: 23.3 µM
[16]; [28]
  CC50: 100 µM
[17]
  inhibition of growth at 10 µM: 48%
[18]
  GI50: 3.34 µM
  TGI: 60 µM
[18]; [28]
  CC50: 100 µM
[19]
  GI50: 3.33 µM
  TGI: 13.5 µM
[19]; [28]
  CC50: 52.5 µM
[20]
  inhibition of growth at 10 µM: 52.7%
[21]
  inhibition of growth at 10 µM: 18.9%
[22]
  GI50: 6.71 µM
  TGI: 32.9 µM
[22]; [28]
  CC50: 100 µM
[23]
  GI50: 6.22 µM
  TGI: 56.9 µM
[23]; [28]
  CC50: 100 µM
[24]
  inhibition of growth at 10 µM: 40.5%
[25]
  inhibition of growth at 10 µM: 41.6%
[26]
  inhibition of growth at 10 µM: 38.1%
[27]
  GI50: 9.26 µM
  TGI: 100 µM
[27]; [28]
  CC50: 100 µM
